# Test results from ChEMBL document CHEMBL1124493, “Synthesis and tumor uptake of 5-82Br- and 5-131I-labeled 5-halo-1-(2-fluoro-2-deoxy-beta-D-ribofuranosyl)uracils” (J Med Chem, 1989).
# Key:
# Mus musculus [1] = test: Biodistribution of intravenously injected [131I]-labeled compound in bone of BDF1 female mice bearing subcutaneous Lewis lung carcinoma after 4 hours; type: ADME, organism-based, Bone element; settings: in vivo, iv
# Procedure, shortened: (§1)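 Female BDF1 mice bearing subcutaneous Lewis lung carcinoma received a single intravenous dose of 0.5-1.8 μg of the 131I-labeled nucleoside (55-110 kBq). They were sacrificed at set times, and tissues were weighed wet and γ-counted. Activity is expressed as percent of injected dose per gram of wet tissue, given as mean ± standard deviation for six animals.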
# Mus musculus [2] = test: Biodistribution of intravenously injected [131I]-labeled compound in blood of BDF1 female mice bearing subcutaneous Lewis lung carcinoma after 0.25 hours; type: ADME, organism-based; settings: in vivo, iv; procedure, shortened: as §1
# Mus musculus [3] = test: Biodistribution of intravenously injected [131I]-labeled compound in blood of BDF1 female mice bearing subcutaneous Lewis lung carcinoma after 1 hours; type: ADME, organism-based; settings: in vivo, iv; procedure, shortened: as §1
# Mus musculus [4] = test: Biodistribution of intravenously injected [131I]-labeled compound in blood of BDF1 female mice bearing subcutaneous Lewis lung carcinoma after 24 hours; type: ADME, organism-based; settings: in vivo, iv; procedure, shortened: as §1
# Mus musculus [5] = test: Biodistribution of intravenously injected [131I]-labeled compound in blood of BDF1 female mice bearing subcutaneous Lewis lung carcinoma after 2 hours; type: ADME, organism-based; settings: in vivo, iv; procedure, shortened: as §1
# Mus musculus [6] = test: Biodistribution of intravenously injected [131I]-labeled compound in gut of BDF1 female mice bearing subcutaneous Lewis lung carcinoma after 24 hours; type: ADME, organism-based; settings: in vivo, iv; procedure, shortened: as §1
# Mus musculus [7] = test: Biodistribution of intravenously injected [131I]-labeled compound in heart of BDF1 female mice bearing subcutaneous Lewis lung carcinoma after 2 hours; type: ADME, organism-based; settings: in vivo, iv; procedure, shortened: as §1
# Mus musculus [8] = test: Biodistribution of intravenously injected [131I]-labeled compound in kidney of BDF1 female mice bearing subcutaneous Lewis lung carcinoma after 1 hours; type: ADME, organism-based; settings: in vivo, iv; procedure, shortened: as §1
# Mus musculus [9] = test: Biodistribution of intravenously injected [131I]-labeled compound in kidney of BDF1 female mice bearing subcutaneous Lewis lung carcinoma after 2 hours; type: ADME, organism-based; settings: in vivo, iv; procedure, shortened: as §1
# Mus musculus [10] = test: Biodistribution of intravenously injected [131I]-labeled compound in lung of BDF1 female mice bearing subcutaneous Lewis lung carcinoma after 0.5 hours; type: ADME, organism-based; settings: in vivo, iv; procedure, shortened: as §1
# Mus musculus [11] = test: Biodistribution of intravenously injected [131I]-labeled compound in stomach of BDF1 female mice bearing subcutaneous Lewis lung carcinoma after 1 hours; type: ADME, organism-based; settings: in vivo, iv
# Procedure, shortened: (§2)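 Female BDF1 mice with subcutaneous Lewis lung carcinoma given i.v. 0.5-1.8 μg of 131I-labeled nucleoside (55-110 kBq). Killed at set times. Tissues weighed wet and γ-counted. Radioactivity expressed as percent injected dose per gram wet tissue, mean ± SD of six animals.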
# Mus musculus [12] = test: Biodistribution of intravenously injected [131I]-labeled compound in skin of BDF1 female mice bearing subcutaneous Lewis lung carcinoma after 8 hours; type: ADME, organism-based, Zone of skin; settings: in vivo, iv; procedure, shortened: as §2
# Mus musculus [13] = test: Biodistribution of intravenously injected [131I]-labeled compound in skin of BDF1 female mice bearing subcutaneous Lewis lung carcinoma after 2 hours; type: ADME, organism-based, Zone of skin; settings: in vivo, iv; procedure, shortened: as §2
# Mus musculus [14] = test: Biodistribution of intravenously injected [131I]-labeled compound in spleen of BDF1 female mice bearing subcutaneous Lewis lung carcinoma after 4 hours; type: ADME, organism-based; settings: in vivo, iv; procedure, shortened: as §2
# Mus musculus [15] = test: Biodistribution of intravenously injected [131I]-labeled compound in stomach of BDF1 female mice bearing subcutaneous Lewis lung carcinoma after 24 hours; type: ADME, organism-based; settings: in vivo, iv; procedure, shortened: as §2
# Mus musculus [16] = organism: Mus musculus; test: Urinary [131I]- compound observed in BDF1 female mice bearing lewis lung tumor after 0-0.5 h of injected [131I]-compound; type: functional, tissue-based; settings: Urine
# Mus musculus [17] = organism: Mus musculus; test: Urinary iodide observed in BDF1 female mice bearing lewis lung tumor after 2-3 hr of injected [131I]-compound; type: functional, tissue-based; settings: Urine
# Mus musculus [18] = test: Biodistribution of intravenously injected [131I]-labeled compound in tumor of BDF1 female mice bearing subcutaneous Lewis lung carcinoma after 2 hours; type: ADME, organism-based; settings: in vivo, iv; procedure, shortened: as §2
# Mus musculus [19] = test: Biodistribution of intravenously injected [131I]-labeled compound in tumor of BDF1 female mice bearing subcutaneous Lewis lung carcinoma after 1 hours; type: ADME, organism-based; settings: in vivo, iv; procedure, shortened: as §2
# Mus musculus [20] = test: Biodistribution of intravenously injected [82Br]-labeled compound in tumor of BDF1 female mice bearing subcutaneous Lewis lung carcinoma after 1 hours; type: ADME, organism-based; settings: in vivo, iv
# Mus musculus [21] = test: Biodistribution of intravenously injected [82Br]-labeled compound in tumor of BDF1 female mice bearing subcutaneous Lewis lung carcinoma after 2 hours; type: ADME, organism-based; settings: in vivo, iv
# Mus musculus [22] = test: Biodistribution of intravenously injected [82Br]-labeled compound in gut of BDF1 female mice bearing subcutaneous Lewis lung carcinoma after 0.50 hours; type: ADME, organism-based; settings: in vivo, iv, 0.5 h
# Procedure, shortened: (§3)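 82Br-labeled nucleoside given intravenously to female BDF1 mice bearing subcutaneous Lewis lung carcinoma, at 47-130 μg carrying 20-60 kBq. Mice sacrificed at each time point. Wet-weighed tissues γ-counted. Values are percent injected dose per gram wet tissue, mean ± SD, n = 6.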
# Mus musculus [23] = test: Biodistribution of intravenously injected [82Br]-labeled compound in gut of BDF1 female mice bearing subcutaneous Lewis lung carcinoma after 1 hours; type: ADME, organism-based; settings: in vivo, iv; procedure, shortened: as §3
# Mus musculus [24] = test: Biodistribution of intravenously injected [82Br]-labeled compound in gut of BDF1 female mice bearing subcutaneous Lewis lung carcinoma after 2 hours; type: ADME, organism-based; settings: in vivo, iv
# Procedure, shortened: (§4)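 Female BDF1 mice with subcutaneous Lewis lung carcinoma given an iv injection of [82Br]-labelled nucleoside, 47-130 μg carrying 20-60 kBq 82Br. Tissues were excised, weighed wet and γ-counted. Values are percent injected dose per gram of wet tissue, mean ± standard deviation of six animals, with organ-to-tumour ratios derived.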
# Mus musculus [25] = test: Biodistribution of intravenously injected [82Br]-labeled compound in gut of BDF1 female mice bearing subcutaneous Lewis lung carcinoma after 4 hours; type: ADME, organism-based; settings: in vivo, iv; procedure, shortened: as §4
# Mus musculus [26] = test: Biodistribution of intravenously injected [82Br]-labeled compound in heart of BDF1 female mice bearing subcutaneous Lewis lung carcinoma after 24 hours; type: ADME, organism-based; settings: in vivo, iv; procedure, shortened: as §4
# Mus musculus [27] = test: Biodistribution of intravenously injected [82Br]-labeled compound in kidney of BDF1 female mice bearing subcutaneous Lewis lung carcinoma after 1 hours; type: ADME, organism-based; settings: in vivo, iv; procedure, shortened: as §4
# Mus musculus [28] = test: Biodistribution of intravenously injected [82Br]-labeled compound in kidney of BDF1 female mice bearing subcutaneous Lewis lung carcinoma after 2 hours; type: ADME, organism-based; settings: in vivo, iv; procedure, shortened: as §4
# Mus musculus [29] = test: Biodistribution of intravenously injected [82Br]-labeled compound in kidney of BDF1 female mice bearing subcutaneous Lewis lung carcinoma after 24 hours; type: ADME, organism-based; settings: in vivo, iv; procedure, shortened: as §4
# Mus musculus [30] = test: Biodistribution of intravenously injected [82Br]-labeled compound in blood of BDF1 female mice bearing subcutaneous Lewis lung carcinoma after 24 hours; type: ADME, organism-based; settings: in vivo, iv; procedure, shortened: as §3
# Mus musculus [31] = test: Biodistribution of intravenously injected [82Br]-labeled compound in lung of BDF1 female mice bearing subcutaneous Lewis lung carcinoma after 24 hours; type: ADME, organism-based; settings: in vivo, iv; procedure, shortened: as §4
# Mus musculus [32] = test: Biodistribution of intravenously injected [82Br]-labeled compound in lung of BDF1 female mice bearing subcutaneous Lewis lung carcinoma after 8 hours; type: ADME, organism-based; settings: in vivo, iv; procedure, shortened: as §4
# Mus musculus [33] = test: Biodistribution of intravenously injected [82Br]-labeled compound in muscle of BDF1 female mice bearing subcutaneous Lewis lung carcinoma after 0.5 hours; type: ADME, organism-based, Muscle tissue; settings: in vivo, iv; procedure, shortened: as §4
# Mus musculus [34] = test: Biodistribution of intravenously injected [82Br]-labeled compound in muscle of BDF1 female mice bearing subcutaneous Lewis lung carcinoma after 1 hours; type: ADME, organism-based, Muscle tissue; settings: in vivo, iv; procedure, shortened: as §4
# Mus musculus [35] = test: Biodistribution of intravenously injected [82Br]-labeled compound in muscle of BDF1 female mice bearing subcutaneous Lewis lung carcinoma after 8 hours; type: ADME, organism-based, Muscle tissue; settings: in vivo, iv; procedure, shortened: as §4
# Mus musculus [36] = test: Biodistribution of intravenously injected [82Br]-labeled compound in skin of BDF1 female mice bearing subcutaneous Lewis lung carcinoma after 0.50 hours; type: ADME, organism-based, Zone of skin; settings: in vivo, iv, 0.5 h; procedure, shortened: as §4
# Mus musculus [37] = test: Biodistribution of intravenously injected [82Br]-labeled compound in stomach of BDF1 female mice bearing subcutaneous Lewis lung carcinoma after 0.50 hours; type: ADME, organism-based; settings: in vivo, iv, 0.5 h
# Mus musculus [38] = test: Biodistribution of intravenously injected [82Br]-labeled compound in stomach of BDF1 female mice bearing subcutaneous Lewis lung carcinoma after 1 hours; type: ADME, organism-based; settings: in vivo, iv
structure (smiles),measurement,setting,value
O=c1[nH]c(=O)n([C@@H]2O[C@H](CO)[C@@H](O)[C@H]2F)cc1I,Injected dose/g,Mus musculus [1],1.3%
same,Injected dose/g,Mus musculus [2],19%
same,Injected dose/g,Mus musculus [3],13.3%
same,Injected dose/g,Mus musculus [4],0.16%
same,Injected dose/g,Mus musculus [5],8.9%
same,Injected dose/g,Mus musculus [6],0.07%
same,Injected dose/g,Mus musculus [7],5.7%
same,Injected dose/g,Mus musculus [8],12%
same,Injected dose/g,Mus musculus [9],8.5%
same,Injected dose/g,Mus musculus [10],7.5%
same,Injected dose/g,Mus musculus [11],4.5%
same,Injected dose/g,Mus musculus [12],2.1%
same,Injected dose/g,Mus musculus [13],3.2%
same,Injected dose/g,Mus musculus [14],1.8%
same,Injected dose/g,Mus musculus [15],0.21%
same,Radioactive constituents,Mus musculus [16],90.8%
same,Radioactive constituents,Mus musculus [17],13.7%
same,Injected dose/g,Mus musculus [18],3.8%
same,Injected dose/g,Mus musculus [19],4.1%
O=c1[nH]c(=O)n([C@H]2O[C@@H](CO)[C@H](O)[C@H]2F)cc1Br,Injected dose/g,Mus musculus [20],0.67%
same,Injected dose/g,Mus musculus [21],0.57%
same,Injected dose/g,Mus musculus [22],0.72%
same,Injected dose/g,Mus musculus [23],0.42%
same,Injected dose/g,Mus musculus [24],0.41%
same,Injected dose/g,Mus musculus [25],0.28%
same,Injected dose/g,Mus musculus [26],0.48%
same,Injected dose/g,Mus musculus [27],1.12%
same,Injected dose/g,Mus musculus [28],0.71%
same,Injected dose/g,Mus musculus [29],0.36%
same,Injected dose/g,Mus musculus [30],0.51%
same,Injected dose/g,Mus musculus [31],0.35%
same,Injected dose/g,Mus musculus [32],0.46%
same,Injected dose/g,Mus musculus [33],0.4%
same,Injected dose/g,Mus musculus [34],0.21%
same,Injected dose/g,Mus musculus [35],0.14%
same,Injected dose/g,Mus musculus [36],0.72%
same,Injected dose/g,Mus musculus [37],0.79%
same,Injected dose/g,Mus musculus [38],0.5%
